This note sets out measurements from ChEMBL document CHEMBL3351751, “Tricyclic pyrazoles part 7. Discovery of potent and selective dihydrothienocyclopentapyrazole derived CB2 ligands” (Eur J Med Chem, 2014).

Calls of active or inactive are those of the source. The rule behind the calls is not given here.

For one assay, the species on record is Mus musculus. Kind of assay: Selectivity ratio of Ki for CD1 mouse brain (minus cerebellum) CB1 receptor to Ki for CD1 mouse spleen CB2 receptor. It is filed as tissue-based.
Assay [1] addresses Cannabinoid receptor 2 (Homo sapiens) (UniProt P34972). Description: Inhibition of CB2 receptor in HL60 cells assessed as inhibition of ERK1/2 phosphorylation after 15 mins by Western blotting analysis. It is filed as cell-based. Conditions: HL-60. Background: Immunoblotting shows a protein as a band on a membrane.
A further assay deals with Cannabinoid receptor 1 (Mus musculus, UniProt P47746). Kind of assay: Displacement of [3H]-CP55940 from CD1 mouse brain (minus cerebellum) CB1 receptor by liquid scintillation counting. It is filed as tissue-based. The method, boiled down: (§1)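 Male CD1 mouse tissue homogenised in ice-cold TME buffer (50 mM Tris–HCl, 1 mM EDTA, 3.0 mM MgCl2, pH 7.4); membranes (30–80 µg protein) incubated with 0.5–1 nM [3H]-CP-55,940, 1 h, 30 °C, with 5 mg/mL fatty acid-free BSA. Non-specific binding with 1 µM CP-55,940. GF/C filtration. Triplicate, ≥5 independent experiments; IC50 by sigmoid fit converted to Ki.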
(In general: In a radioligand displacement assay an active substance lowers the binding of a labelled ligand.)

Another assay concerns the target Cannabinoid receptor 2 (Mus musculus, UniProt P47936). Kind of assay: Displacement of [3H]-CP55940 from CD1 mouse spleen CB2 receptor by liquid scintillation counting. The method, boiled down:
as §1

Sequence of Cannabinoid receptor 2 (Homo sapiens) (P34972 whole entry): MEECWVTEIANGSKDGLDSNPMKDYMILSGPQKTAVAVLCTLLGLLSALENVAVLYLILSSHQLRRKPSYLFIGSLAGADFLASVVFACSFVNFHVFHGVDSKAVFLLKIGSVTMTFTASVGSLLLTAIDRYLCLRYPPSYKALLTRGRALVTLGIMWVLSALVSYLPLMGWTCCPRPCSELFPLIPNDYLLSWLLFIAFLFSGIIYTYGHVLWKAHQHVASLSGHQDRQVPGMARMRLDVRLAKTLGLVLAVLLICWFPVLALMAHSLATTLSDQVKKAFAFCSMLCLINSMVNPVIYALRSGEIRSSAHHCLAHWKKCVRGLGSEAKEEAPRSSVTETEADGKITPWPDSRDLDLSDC
Sequence of Cannabinoid receptor 2 (P47936 whole entry): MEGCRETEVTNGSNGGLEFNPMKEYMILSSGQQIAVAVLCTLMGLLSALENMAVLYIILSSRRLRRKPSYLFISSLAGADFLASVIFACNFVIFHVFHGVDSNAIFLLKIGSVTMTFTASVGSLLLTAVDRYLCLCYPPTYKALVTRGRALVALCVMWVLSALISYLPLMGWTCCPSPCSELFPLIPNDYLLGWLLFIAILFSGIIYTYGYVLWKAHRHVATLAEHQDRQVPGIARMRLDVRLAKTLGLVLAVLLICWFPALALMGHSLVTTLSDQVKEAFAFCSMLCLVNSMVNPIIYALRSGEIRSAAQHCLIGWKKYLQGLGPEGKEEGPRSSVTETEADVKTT
Sequence of Cannabinoid receptor 1 (P47746 whole entry): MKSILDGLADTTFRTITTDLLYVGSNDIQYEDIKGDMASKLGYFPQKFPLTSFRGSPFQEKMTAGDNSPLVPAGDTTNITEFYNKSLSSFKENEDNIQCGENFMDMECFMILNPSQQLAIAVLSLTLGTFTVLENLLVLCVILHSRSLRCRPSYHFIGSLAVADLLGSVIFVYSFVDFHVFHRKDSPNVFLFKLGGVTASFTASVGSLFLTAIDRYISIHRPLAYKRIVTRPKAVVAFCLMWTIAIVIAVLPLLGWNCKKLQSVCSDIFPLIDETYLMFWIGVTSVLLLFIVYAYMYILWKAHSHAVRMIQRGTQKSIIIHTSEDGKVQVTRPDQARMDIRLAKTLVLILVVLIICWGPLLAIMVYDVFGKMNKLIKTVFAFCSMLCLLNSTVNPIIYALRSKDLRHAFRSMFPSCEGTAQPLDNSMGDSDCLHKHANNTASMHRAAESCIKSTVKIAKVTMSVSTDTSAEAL

`Cc1ccc(Cn2nc(C(=O)NC3C(C)(C)C4CC[C@@]3(C)C4)c3c2-c2c(C)csc2C3)cc1` (stereo partly specified): in the assay listed under Mus musculus, the Ratio Ki was 175. Further, the inhibition result in assay [1] is “Active”. Also, the inhibition constant Ki was determined as 0.42 µM on Cannabinoid receptor 1 and 0.0024 µM on Cannabinoid receptor 2.
Taken in the same sequence, the figures for `Cc1cc2c(s1)Cc1c(C(=O)NN3CCCCC3)nn(-c3ccc(Cl)cc3Cl)c1-2` were 191, “Active”, 0.44 µM and 0.0023 µM.
Taken in the same sequence, the figures for `Cc1csc2c1-c1c(c(C(=O)NN3CCCCC3)nn1-c1ccc(Cl)cc1Cl)C2` were 6.8, “Active”, 3.92 µM and 0.578 µM.
As to `Cc1c(C(=O)c2cccc3ccccc23)c2cccc3c2n1[C@H](CN1CCOCC1)CO3`, the inhibition entry in assay [1] was “Active”.
Take `Cc1cc2c(s1)Cc1c(C(=O)NN3CCCCCC3)nn(-c3ccc(Cl)cc3Cl)c1-2`: the Ratio Ki in the assay listed under Mus musculus amounted to 402. In addition, in assay [1], the inhibition entry was “Active”. Further, the Ki on Cannabinoid receptor 1 was 0.442 µM; on Cannabinoid receptor 2, 0.0011 µM.
Taken in the same sequence, the figures for `Cc1csc2c1-c1c(c(C(=O)NN3CCCC3)nn1-c1ccc(Cl)cc1Cl)C2` were 5.8, “Active”, 4.73 µM and 0.817 µM.
Turning to `Cc1ccc(Cn2nc(C(=O)NC3CCCCC3)c3c2-c2c(C)csc2C3)cc1`, the Ratio Ki in the assay listed under Mus musculus was 10.4. The inhibition entry in assay [1] was “Active”. The results for the Ki on Cannabinoid receptor 1 and on Cannabinoid receptor 2 were 1.98 µM and 0.191 µM, respectively.
Turning to `Cc1csc2c1-c1c(c(C(=O)NC3CCCCC3)nn1-c1ccc(Cl)cc1Cl)C2`, the Ratio Ki in the assay listed under Mus musculus came out at 6.1. For the same molecule, in assay [1], the inhibition result was “Active”. For the same molecule, the inhibitory constant (Ki) was 3.08 µM at Cannabinoid receptor 1 and 0.501 µM on Cannabinoid receptor 2.
For the molecule `Cc1csc2c1-c1c(c(C(=O)NN3CCCCCC3)nn1-c1ccc(Cl)cc1Cl)C2`, the Ratio Ki in the assay listed under Mus musculus came to 11.8. The inhibition result in assay [1] was “Active”. In addition, the Ki on Cannabinoid receptor 1 amounted to 3.8 µM; at Cannabinoid receptor 2, 0.321 µM.
For `Cc1ccc(Cn2nc(C(=O)NN3CCCCC3)c3c2-c2c(C)csc2C3)cc1`, the Ratio Ki in the assay filed under Mus musculus was 3. Moreover, in assay [1], the inhibition entry was “Active”. Further, the figures for the Ki on Cannabinoid receptor 1 and on Cannabinoid receptor 2 were 0.377 µM and 0.125 µM, respectively.
With `Cc1ccc(Cn2nc(C(=O)NN3CCCC3)c3c2-c2c(C)csc2C3)cc1`, in the assay filed under Mus musculus, the Ratio Ki worked out at 8.7. Also, the inhibition result in assay [1] is “Active”. Also, the inhibition constant Ki at Cannabinoid receptor 1 amounted to 4.5 µM; on Cannabinoid receptor 2, 0.515 µM.
Taken in the same sequence, the figures for `Cc1cc2c(s1)Cc1c(C(=O)NC3C[C@@H](C)CC[C@@H]3C(C)C)nn(-c3ccc(Cl)cc3Cl)c1-2` (stereo partly specified) were 1.3, “Active”, 0.0065 µM and 0.0051 µM.
Taken in the same sequence, the figures for `Cc1csc2c1-c1c(c(C(=O)NN3CCOCC3)nn1-c1ccc(Cl)cc1Cl)C2` were 6.3, “Active”, 4.71 µM and 0.747 µM.
Taken in the same sequence, the figures for `Cc1cc2c(s1)Cc1c(C(=O)NC3CCCCC3)nn(-c3ccc(Cl)cc3Cl)c1-2` were 62.1, “Active”, 0.447 µM and 0.0072 µM.
On to `Cc1cc2c(s1)Cc1c(C(=O)NN3CCCC3)nn(-c3ccc(Cl)cc3Cl)c1-2`, for which the Ratio Ki in the assay filed under Mus musculus was 36.2. The inhibition result in assay [1] was “Active”. The Ki on Cannabinoid receptor 1 amounted to 1.39 µM; on Cannabinoid receptor 2, 0.0383 µM.
As for `Cc1ccc(Cn2nc(C(=O)NC3C[C@@H](C)CC[C@@H]3C(C)C)c3c2-c2c(C)csc2C3)cc1` (stereo partly specified), the Ratio Ki in the assay listed under Mus musculus came to 59.3. Further, in assay [1], the inhibition result was “Active”. Also, the Ki on Cannabinoid receptor 1 worked out at 0.16 µM; on Cannabinoid receptor 2 it was 0.0027 µM.
Taken in the same sequence, the figures for `Cc1csc2c1-c1c(c(C(=O)NC3C[C@@H](C)CC[C@@H]3C(C)C)nn1-c1ccc(Cl)cc1Cl)C2` (stereo partly specified) were 486, “Active”, 3.26 µM and 0.0067 µM.
Turning to `Cc1ccc(Cn2nc(C(=O)NC3C[C@@H](C)CC[C@@H]3C(C)C)c3c2-c2cc(C)sc2C3)cc1` (stereo partly specified), the Ratio Ki in the assay listed under Mus musculus came to 37.5. Further, the inhibition result in assay [1] was “Active”. The Ki amounted to 0.18 µM at Cannabinoid receptor 1 and 0.0048 µM at Cannabinoid receptor 2.
Consider `Cc1csc2c1-c1c(c(C(=O)NC3C(C)(C)C4CC[C@@]3(C)C4)nn1-c1ccc(Cl)cc1Cl)C2` (stereo partly specified), for which, in the assay filed under Mus musculus, the Ratio Ki was found to be 424. Moreover, the inhibition entry in assay [1] was “Active”. Also, the Ki stood at 2.25 µM at Cannabinoid receptor 1 and 0.0053 µM at Cannabinoid receptor 2.
Taken in the same sequence, the figures for `Cc1ccc(Cn2nc(C(=O)NN3CCCCCC3)c3c2-c2c(C)csc2C3)cc1` were 18.5, “Active”, 1.28 µM and 0.069 µM.
Regarding `Cc1ccc(Cn2nc(C(=O)NN3CCOCC3)c3c2-c2c(C)csc2C3)cc1`, the Ratio Ki in the assay filed under Mus musculus came out at 2.6. The inhibition result in assay [1] is “Active”. Further, the Ki at Cannabinoid receptor 1 stood at 4.5 µM; on Cannabinoid receptor 2, 1.76 µM.

The Ki is the equilibrium dissociation constant of an inhibitor or competing ligand from its target. Read a high Ki as weaker binding.
